RGS4 block: human RGS4 inhibition; P49798; HEK293 M3R/RGS4 inducible, Fluo-4 calcium flux; stronger effect = higher value; triggered by carbachol at its EC20; B-score at 10 µM; 0.45% of 310,000 active; AID 463165;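 active = B-score, a plate-corrected calcium signal, over three deviations above library mean, with baseline fluorescence within five deviations of library mean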;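 also: RGS4 expression induced by doxycycline in cells with stable M3 receptor; B-score is computed from the integrated fluorescence ratio over baseline after carbachol; higher B-score means a larger calcium signal and so more RGS4 inhibition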
RGS4 act: potentiators or activators of RGS4 | 0.92% of 310,000 active | AID 463111 | B-score at 10 µM | HEK293 M3R/inducible RGS4, carbachol calcium flux Fluo4; stronger effect = lower value;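 active = B-score of the integrated calcium signal more than 4 SD below the library mean, with starting fluorescence not abnormally high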;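 also: negative B-score means reduced calcium response which marks RGS4 activation or potentiation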
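Also added: carbachol at ECmax as muscarinic agonist stimulus; Assay system: HEK293 cells with stable M3R and inducible RGS4; Timing: overnight RGS4 induction, 30 min dye load 37 °C, 20 min compound RT; Measured by: Fluo4-AM (2 µM) calcium-flux fluorescence, kinetic read.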
MrgX1 PAM: human MrgX1 positive allosteric modulation, primary screen. Q96LB2. 0.63% of 310,000 active. MrgX1-HEK293, Fluo-4 calcium flux, FDSS; stronger effect = higher value. AID 588675. B-score at 10 µM;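 active = plate-corrected calcium response at least 3 library SD above typical, normal starting fluorescence, not activating the receptor alone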;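 also: compound read alongside a low EC10 to EC30 dose of BAM8-22 agonist; peak minus trough fluorescence over baseline measured at the second addition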
Target sequence (Q96LB2 whole entry, looked up): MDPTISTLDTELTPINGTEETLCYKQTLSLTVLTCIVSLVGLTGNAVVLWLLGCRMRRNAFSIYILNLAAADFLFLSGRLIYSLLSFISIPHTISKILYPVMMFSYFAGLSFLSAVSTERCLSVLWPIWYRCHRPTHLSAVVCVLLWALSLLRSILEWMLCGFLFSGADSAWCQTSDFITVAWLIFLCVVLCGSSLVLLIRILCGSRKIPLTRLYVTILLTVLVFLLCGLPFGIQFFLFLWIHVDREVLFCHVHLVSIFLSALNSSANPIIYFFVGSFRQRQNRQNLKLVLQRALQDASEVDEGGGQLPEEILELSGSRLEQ
MrgX1 agonist: agonists of human MrgX1 receptor; Q96LB2; MrgX1-HEK293 cells, Fluo-4 calcium fluorescence, agonist mode; stronger effect = higher value; 0.44% of 310,000 active; AID 588627; B-score at 10 µM;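 active = calcium response B-score plate-corrected fluorescence ratio at least 3 library SD, with starting fluorescence B-score inside 5 SD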
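Test system: HEK293 cells stably expressing human MrgX1 receptor; Input: fifteen thousand cells per well; Dosing: compound delivered in addition one of three; Schedule: overnight seeding, then 1 h dark dye loading; Technique: Fluo-4 NW calcium fluorescence; Measure: B-scored fluorescence response ratio; Controls: positive and negative controls per plate.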
PHOSPHO1 block: PHOSPHO1 (human) inhibition | Q8TCT1 | recombinant PHOSPHO1, absorbance phosphatase assay | inhibition, % at 13.3 µM | 1.1% of 290,000 active | AID 1565; in the data active = inhibition above about 60%
MrgX1 antag: human MrgX1 receptor antagonism, primary screen; 1.3% of 310,000 active; Q96LB2; MRGX1-HEK293 calcium flux, Fluo-4, BAM8-22 antagonism; stronger effect = lower value; AID 588676; B-score at 10 µM;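 active = calcium-response B-score plate-corrected more than 3 library SD below zero, starting fluorescence within 5 deviations, no agonist response on first addition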;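 also: peak minus trough fluorescence over baseline after final BAM8-22 challenge near maximal dose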
* marks the source's active call; other numbers are inactive results; i = inactive; · = no result given. An excerpt weighted towards active compounds, which were near 4.5% of everything screened.

SMILES | RGS4 block | RGS4 act | MrgX1 PAM | MrgX1 agonist | PHOSPHO1 block | MrgX1 antag
O=Cc1cn(CCC(=O)O)nc1-c1cccc(Cl)c1 | i | i | i | i | 27 | i
O=C(Nc1c(F)cccc1F)c1cnc(N2CCN(c3ccccn3)CC2)c2ccccc12 | i | i | i | i | 14 | i
COc1ccc(-c2ccc(/C=C3\C(=O)N(c4ccccc4)N=C3c3ccccc3)o2)c([N+](=O)[O-])c1 | i | i | i | i | -14 | i
COc1ccc(CN(CC2CCC(C(=O)O)CC2)C(=S)Nc2ccc(C)c(Cl)c2)cc1 (stereo not drawn) | i | i | i | i | -25 | i
CCCOc1cccc(-c2cc(-c3n[nH]c(=S)n3CC)c3ccccc3n2)c1 | i | -8.5* | i | i | -18 | i
Cc1sc2ncnc(N3CCC(C(=O)NNC(=O)COc4ccccc4Cl)CC3)c2c1C | i | -8* | i | i | · | -7*
Cc1cc(C=O)c(C)n1-c1cccc(C(=O)O)c1 | i | i | i | i | 56 | i
O=C(CN1CCc2ccccc21)NC(=O)NCc1ccccc1 | i | i | i | i | -6 | i
COc1ccc(-c2noc(CCC(=O)N3CCN(c4cc(C)ccc4C)CC3)n2)cc1 | i | -7* | i | i | 3 | i
CC(OC(=O)/C=C/c1ccc(Br)cc1)C(=O)N1CCOCC1 (stereo not drawn) | i | i | i | i | · | -8*
C=CCOc1ccccc1/C=c1\sc2nc(=O)c(C)nn2c1=O | i | i | i | 28* | -20 | i
COC(=O)COc1ccc(C2Nc3c(Cl)ccc(C(=O)O)c3C3C=CCC32)cc1 (stereo not drawn) | i | i | i | i | -35 | i
CC(C)NC[C@@H](O)c1ccc(O)c(O)c1 | i | i | i | 32* | 4 | i
O=C(Nc1ccc(Cl)cc1)Nc1ccc(N2CCCC2)c(S(=O)(=O)Nc2ccccc2Cl)c1 | i | i | i | i | -15 | -6*
O=c1oc2ccccc2nc1/C=C(O)/C=C\c1ccccc1 | i | i | 8.6* | i | 1 | i
C=CCN1C(=O)C(CC(=O)Nc2ccc(OCCC)cc2)N(CCCN2CCN(Cc3ccccc3)CC2)C1=S (stereo not drawn) | i | i | 9.4* | i | -12 | i
CCNC(=O)c1ccccc1-c1nc(-c2ccccc2)no1 | i | i | i | i | 22 | i
Cc1ccc(Cn2cccc(NC(=O)NC3CCCCC3)c2=O)cc1 | i | i | i | i | 66* | i
S=C(NCc1ccco1)Nc1ccc(Cl)cn1 | i | i | i | i | -13 | i
CCc1ccc(OCC(=O)Nc2nnc(C3CCCC3)s2)cc1 | i | i | i | i | 34 | i
CCOc1ccccc1NCc1nnc(-c2ccccc2)o1 | i | -7.5* | i | i | · | i
CSc1nc(N)c(NC(=O)c2ccc(Br)o2)c(=O)[nH]1 | i | i | i | i | 66* | i
CSc1nc2ccc(S(=O)(=O)N(C)C)cc2s1 | i | i | i | i | 7 | i
Oc1ccc(-c2nc3ccccc3nc2-c2ccccc2)cc1 | i | i | i | i | 49 | i
Cc1nn(CC(=O)NCCc2ccco2)c(=O)c2nn(-c3ccccc3)c(C)c12 | i | i | i | i | 7 | i
O=S(=O)(NC(=NCc1ccccc1)c1ccc(F)cc1)c1ccc(Cl)cc1 | i | i | i | i | 44 | i
CCc1ccc(S(=O)(=O)/N=C2\C=C(NS(=O)(=O)c3ccccc3)C(=O)c3ccccc32)cc1 | i | i | · | · | 36 | ·
CC(O)CCC(=O)NNC1=CC(=O)CC(C)(C)C1 (stereo not drawn) | i | i | i | i | 64* | i

Screening results from PubChem BioAssay.
